Source: ChEMBL document CHEMBL3271987, “Novel pyrazolo, isoxazolo, and thiazolo steroidal systems and model analogs containing dimethyoxylaryl (or dihydroxylaryl) groups and derivatives. Synthesis, spectral properties, and biological activity” (1976)
Calls of active or inactive are those of the source. The rule behind the calls is not given here.

Experiments:
Bacillus subtilis = assay: Antibacterial activity against Bacillus subtilis at 91 ug/ml measured up to 24 hrs by spectrophotometry; format: functional, organism-based
In short: (§1)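 Compound suspended in water with 0.1% Me2SO and added to tube cultures of the bacterium growing on glucose minimal medium, to a maximum final concentration of 91 μg/ml. Growth followed by periodic absorbance readings at 540 nm over 24 hr of incubation. Complete inhibition scored at concentration limits of 1 and 91 μg/ml.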

Pseudomonas fluorescens = assay: Antibacterial activity against Pseudomonas fluorescens at 91 ug/ml measured up to 24 hrs by spectrophotometry; format: functional, organism-based; in short: as §1
KB [1] = assay: Growth inhibition of human KB cells at < 25 ug/ml after 7 days by microscopy; format: functional
KB [2] = assay: Growth inhibition of human KB cells at 25 ug/ml after 7 days by microscopy; format: functional; conditions: 168 h, read-out: GI
KB [3] = assay: Growth inhibition of human KB cells at 50 ug/ml after 7 days by microscopy; format: functional; conditions: 168 h, read-out: GI
KB [4] = assay: Growth inhibition of human KB cells at 12 ug/ml after 7 days by microscopy; format: functional, cell-based
L1210 = assay: Antitumor activity against mouse L1210 cells allografted in BDF1 mouse assessed as increase in life span at 0.2 mg, ip qd for 5 days relative to control; format: functional
In short: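 Female BDF1 mice, 35 days old, ten per group, given 1 × 10⁶ viable L1210 cells ip on day 0. Treatment on days 1–5 was 0.2 mg per injection ip, once daily (1 mg total), suspended in saline with 0.05% carboxymethylcellulose. Controls received carrier only. Readout was the ratio of mean survival time (days) of treated to control mice (T/C).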

KB [5] = assay: Growth inhibition of human KB cells at 25 to 100 ug/ml after 7 days by microscopy; format: functional, cell-based
Staphylococcus aureus = assay: Antibacterial activity against Staphylococcus aureus clinical isolate at 91 ug/ml measured up to 24 hrs by spectrophotometry; format: functional, organism-based
In short: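 A recent clinical isolate was grown in tube cultures of nutrient broth. Compound was suspended in water containing 0.1% Me2SO and added to a maximum final concentration of 91 μg/ml. Absorbance at 540 nm was read periodically during 24 hr of incubation.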

KB [6] = assay: Growth inhibition of human KB cells at 25 ug/ml after 7 days by microscopy
KB [7] = assay: Growth inhibition of human KB cells at 10 ug/ml after 7 days by microscopy; format: functional; conditions: 168 h, read-out: GI
KB [8] = assay: Growth inhibition of human KB cells at 150 ug/ml after 7 days by microscopy; format: functional, cell-based

Row | Compound | growth inhibition (GI) (Bacillus subtilis) | growth inhibition (GI) (Pseudomonas fluorescens) | other results
1 | COc1ccc2c3c(ccc2c1)-c1c(cnn1[C@H]1O[C@H](COC(C)=O)[C@@H](OC(C)=O)[C@H](OC(C)=O)[C@H]1OC(C)=O)CC3 | Active | inactive | growth inhibition (GI) (KB [1]): 50%
2 | COc1ccc2c(c1)CCc1cnn(-c3ccccc3)c1-2 | Active | inactive | 
3 | COc1cc2ccc3c(c2cc1OC)CCc1cnn(-c2ccc(F)cc2)c1-3 | inactive | inactive | 
4 | COc1cc2c(cc1OC)-c1[nH]ncc1CC2 | Active | inactive | inhibition of growth at 25 µg/mL (KB [2]): 50%; inhibition of growth at 50 µg/mL (KB [3]): 69%
5 | COc1cc2c(cc1OC)-c1c(cnn1[C@H]1O[C@H](CO)[C@@H](O)[C@H](O)[C@H]1O)CC2 | inactive | inactive | 
6 | COc1cc2c(cc1OC)-c1c(cnn1S(=O)(=O)c1ccc(C)cc1)CC2 | inactive | inactive | 
7 | Oc1cc2c(cc1O)-c1c(cnn1-c1ccccc1)CC2 | Active | inactive | growth inhibition (GI) (KB [1]): 50%
8 | COc1cc2c(cc1OC)-c1c(cnn1-c1ccccc1)CC2 | Active | inactive | 
9 | Oc1cc2c(cc1O)-c1[nH]ncc1CC2 | Active | inactive | growth inhibition (GI) (KB [4]): Active; Ratio (L1210): 1.14; growth inhibition (GI) (KB [1]): 50%
10 | COc1cc2c(cc1OC)-c1nocc1CC2 | inactive | inactive | 
11 | COc1ccc(-n2ncc3c2-c2cc(OC)c(OC)cc2CC3)cc1 | Active | inactive | growth inhibition (GI) (KB [5]): inactive
12 | COc1ccc2c(c1)CCc1cnn([C@H]3O[C@H](COC(C)=O)[C@@H](OC(C)=O)[C@H](OC(C)=O)[C@H]3OC(C)=O)c1-2 | Active | Active | growth inhibition (GI) (Staphylococcus aureus): Active; growth inhibition (GI) (KB [6]): 50%
13 | COc1cc2ccc3c(c2cc1OC)CCc1cnoc1-3 | Active | inactive | 
14 | COc1cc2c(cc1OC)C1=NN(c3ccc(F)cc3)C(=O)[C@H]1CC2 | inactive | inactive | 
15 | COc1ccc2c(c1)CC[C@@H]1C(=O)NN=C21 | Active | inactive | growth inhibition (GI) (KB [6]): 50%
16 | COc1cc2c(cc1OC)-c1nc(Nc3ccccc3)sc1CC2 | Active | inactive | growth inhibition (GI) (KB [6]): 50%
17 | Oc1cc2ccc3c(c2cc1O)CCc1cnn(-c2ccc(F)cc2)c1-3 | Active | inactive | inhibition of growth at 10 µg/mL (KB [7]): 50%; growth inhibition (GI) (KB [1]): 50%
18 | COc1ccc2c3c(ccc2c1)-c1c(cnn1[C@H]1O[C@H](CO)[C@@H](O)[C@H](O)[C@H]1O)CC3 | inactive | inactive | 
19 | COc1cc2ccc3c(c2cc1OC)CCc1cn[nH]c1-3 | Active | inactive | growth inhibition (GI) (KB [5]): inactive
20 | Oc1ccc(-n2ncc3c2-c2cc(O)c(O)cc2CC3)cc1 | inactive | inactive | 
21 | Oc1ccc2c(c1)CCc1cnn(-c3ccccc3)c1-2 | inactive | inactive | 
22 | COc1cc2c(cc1OC)-c1oncc1CC2 | Active | inactive | growth inhibition (GI) (KB [5]): inactive
23 | COc1cc2c(cc1OC)-c1nc(C)sc1CC2 | inactive | inactive | 
24 | COc1cc2c(cc1OC)C1=NNC(=O)[C@H]1CC2 | inactive | inactive | 
25 | COc1cc2c(cc1OC)-c1c(cnn1[C@H]1O[C@H](COC(C)=O)[C@@H](OC(C)=O)[C@H](OC(C)=O)[C@H]1OC(C)=O)CC2 | inactive | inactive | 
26 | Oc1cc2ccc3c(c2cc1O)CCc1cn[nH]c1-3 | inactive | inactive | 
27 | COc1cc2c(cc1OC)C1=NNC(=O)[C@@]1(C)CC2 | Active | inactive | growth inhibition (GI) (KB [6]): 50%
28 | C=CCNc1nc2c(s1)CCc1cc(OC)c(OC)cc1-2 | Active | inactive | inhibition of growth at 25 µg/mL (KB [2]): 50%; growth inhibition (GI) (KB [8]): Active
29 | COc1cc2c(cc1OC)-c1nc(N)sc1CC2 | Active | inactive | growth inhibition (GI) (KB [8]): Active; growth inhibition (GI) (KB [6]): 50%
30 | COc1cc2c(cc1OC)C1=NN(c3ccccc3)C(=O)[C@H]1CC2 | inactive | inactive | 
